From ChEMBL document CHEMBL1135968, “The effect of a phosphodiester linking group on albumin binding, blood half-life, and relaxivity of intravascular diethylenetriaminepentaacetato aquo gadolinium(III) MRI contrast agents” (J Med Chem, 2002) come the findings set out here.

As usually defined, the Vdss is the apparent volume that relates the amount in the body to the concentration in plasma or blood.

For data set [1], the species on record is Rattus norvegicus. The data set can be described thus: Percent of biliary excretion measured in 24 hr in rat. The format is ADME, organism-based, Bile. The following applies: in vivo. The essentials: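 Rats were dosed i.v. at 0.1 mmol/kg with 153Gd-labeled chelate (male Sprague-Dawley, 150-250 g) and housed in metabolic cages to collect urine and feces. They were sacrificed at 24 h. Tissues and excreta were gamma counted, and % injected dose = sample CPM / injected CPM × 100.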

The nature of data set [2]: Area under concentration versus time curve, 0-30 min. Type of data set: ADME. Also noted: time < 0.5 hr. The following applies: 0.5 h. In a few lines: (§1)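 Unanesthetized male Sprague-Dawley rats (150-250 g, n = 2-5) received 153Gd-labeled chelate via tail vein catheter at 0.1 mmol/kg. Plasma was separated from heparinized blood and Gd was measured by ICP. Concentration-time data were fitted biexponentially. Elimination half-life = 0.693/β and Vd = dose/B. AUC 0-30 min was computed per animal by the trapezoidal rule. Values are mean ± 1 SD.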

Data set [3] can be described thus: Relaxivity, measured in phosphate buffer saline (PBS). Type of data set: ADME. In a few lines: (§2)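 T1 was read at 20 MHz (0.47 T) and 37 °C, in triplicate, with recycle delay 5× T1. Five sequential additions of 1–10 mM chelate were titrated into PBS (10 mM phosphate, 150 mM NaCl, pH 7.4) or into 4.5% HSA (fraction V) in PBS. r1 was taken from the titration.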

Data set [4] is described as follows: Area under plasma 1/T1 versus time curve, 0-30 min. Also noted: concentration or dose not given beside the values. The format is ADME, cell-free. In a few lines: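 Male Sprague-Dawley rats (150-250 g, n = 2-5, unanesthetized) were given 0.1 mmol/kg 153Gd chelate i.v. by tail vein catheter. Plasma water T1 was measured on a Minispec in triplicate, and plasma Δ1/T1 was followed over time. AUC 0-30 min was calculated per animal by the trapezoidal rule. Values are mean ± 1 SD.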

The species named for data set [5] is Rattus norvegicus. Description: Elimination of half-life in rat. Type of data set: ADME, organism-based. The following applies: in vivo. The essentials:
as §1

For data set [6], the species on record is Rattus norvegicus. Description: Volume of distribution, steady state in rat. The format is ADME, organism-based. The following applies: in vivo. In a few lines: as §1
In data set [7] the target is T1, Albumin (Homo sapiens, UniProt P02768). The data set can be described thus: Percentage of compound (0.1 mM) bound to human serum albumin (4.5%). The following applies: 100 µM. The essentials:
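Ultrafiltration, in duplicate. 153Gd-labeled chelate was added to 4.5% HSA to 0.1 mM total Gd. An aliquot was counted, and 400 μL was centrifuged through a 5000 NMWL filter at room temperature (22 ± 1 °C). The unbound fraction came from filtrate counts.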

In data set [8] the target is T1, Albumin. Description: Observed relaxivity bound to human serum albumin (4.5%). The essentials:
as §2

T1 sequence (P02768 whole entry): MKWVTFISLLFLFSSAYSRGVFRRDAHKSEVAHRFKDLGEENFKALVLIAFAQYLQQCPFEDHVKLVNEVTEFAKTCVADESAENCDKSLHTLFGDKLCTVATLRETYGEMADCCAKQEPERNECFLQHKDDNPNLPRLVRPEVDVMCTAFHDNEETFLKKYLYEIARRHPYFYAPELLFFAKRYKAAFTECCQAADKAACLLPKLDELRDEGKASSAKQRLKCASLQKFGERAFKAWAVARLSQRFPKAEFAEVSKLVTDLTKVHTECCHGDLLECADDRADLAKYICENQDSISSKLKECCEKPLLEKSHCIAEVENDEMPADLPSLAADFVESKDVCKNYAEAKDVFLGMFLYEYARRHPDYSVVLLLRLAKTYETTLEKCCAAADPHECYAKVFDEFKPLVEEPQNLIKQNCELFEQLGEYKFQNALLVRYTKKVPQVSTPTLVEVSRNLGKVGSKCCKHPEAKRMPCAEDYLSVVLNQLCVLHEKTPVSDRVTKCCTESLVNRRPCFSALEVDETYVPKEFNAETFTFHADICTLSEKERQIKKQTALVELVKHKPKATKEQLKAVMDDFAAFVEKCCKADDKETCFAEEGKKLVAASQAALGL

Substance “Bis-[N-methyl-D-glucamine]-{(2-((2-naphthyl)methyl)-diethylenetriaminepentaacetato)(aquo)-gadolinium (III)}” showed an Excretion in the data set listed under Rattus norvegicus [1] of 64.3%. The substance also yielded an AUC conc in data set [2] of 43 µM·h. The substance also registered a Relaxivity in data set [3] of 5.5 mM⁻¹ s⁻¹. The substance also returned an AUC 1/T1 in data set [4] of 40.1 s-1 min. In addition, the T1/2 beta in the data set listed under Rattus norvegicus [5] is 6.8 min. In the data set listed under Rattus norvegicus [6], this substance registered a Vdss of 0.44 L/kg. In addition, the Bound on Albumin [7] worked out at 30%. At Albumin [8], this substance returned an Observed relaxivity of 16.3 mM⁻¹ s⁻¹.
“Bis-[N-methyl-D-glucamine]-{(2-(octyldiethylenetriamine)diethylenetriaminepentaacetato)(aquo)-gadolinium (III)}” had an Excretion in the data set listed under Rattus norvegicus [1] of 66.9%. The substance also came in with an AUC conc in data set [2] of 51 µM·h. The substance further displayed a Relaxivity in data set [3] of 5.9 mM⁻¹ s⁻¹. The same substance showed an AUC 1/T1 in data set [4] of 69.7 s-1 min. This substance also showed a T1/2 beta in the data set listed under Rattus norvegicus [5] of 6.2 min. This substance showed a Vdss in the data set filed under Rattus norvegicus [6] of 0.62 L/kg. The Bound at Albumin [7] amounted to 44%. This substance also had an Observed relaxivity on Albumin [8] of 20.7 mM⁻¹ s⁻¹.
Substance “DIETHYLENETRIAMINEPENTAACETATO AQUO GADOLINIUM (III)” yielded an Excretion in the data set listed under Rattus norvegicus [1] of 6.3%. In addition, the AUC conc in data set [2] was 104 µM·h. This substance also had a Relaxivity in data set [3] of 4.6 mM⁻¹ s⁻¹. In data set [4], the AUC 1/T1 was 46.4 s-1 min. Besides, in the data set filed under Rattus norvegicus [5], the T1/2 beta is given as 15.4 min. In the data set filed under Rattus norvegicus [6], the Vdss was determined as 0.28 L/kg. Also, the Bound on Albumin [7] stood at 0%. The substance also registered an Observed relaxivity at Albumin [8] of 4.6 mM⁻¹ s⁻¹.
“Tris-[N-methyl-D-glucamine]-{(2-(R)-[(2-(1-naphthyl)-ethyl)phosphonooxymethyl]diethylenetriaminepentaacetato)(aquo)-gadolinium (III)}” returned an Excretion in the data set filed under Rattus norvegicus [1] of 17%. The AUC conc in data set [2] was 92.8 µM·h. In addition, the Relaxivity in data set [3] was 6 mM⁻¹ s⁻¹. Also, the AUC 1/T1 in data set [4] is 94.2 s-1 min. Also, the T1/2 beta in the data set listed under Rattus norvegicus [5] came out at 14.3 min. In the data set filed under Rattus norvegicus [6], this substance had a Vdss of 0.32 L/kg. At Albumin [7], this substance returned a Bound of 40%. At Albumin [8], the Observed relaxivity turned out to be 19.5 mM⁻¹ s⁻¹.
As for “Tris-[N-methyl-D-glucamine]-{(2-(R)-[octylphosphonooxymethyl]diethylenetriaminepentaacetato)(aquo)-gadolinium (III)}”, in the data set filed under Rattus norvegicus [1], the Excretion is 17.7%. Further, in data set [2], the AUC conc was found to be 99.3 µM·h. For the same substance, in data set [3], the Relaxivity is 6.1 mM⁻¹ s⁻¹. This substance yielded an AUC 1/T1 in data set [4] of 150 s-1 min. In the data set filed under Rattus norvegicus [5], this substance returned a T1/2 beta of 14.3 min. Moreover, in the data set filed under Rattus norvegicus [6], the Vdss turned out to be 0.31 L/kg. At Albumin [7], the Bound was determined as 54%.
In the data set listed under Rattus norvegicus [1], “Trisodium-{(2-(R)-[(4,4-diphenylcyclohexyl)phosphonooxymethyl]diethylenetriaminepentaacetato)(aquo)-gadolinium (III)}” yielded an Excretion of 15.8%. The substance further gave an AUC conc in data set [2] of 156 µM·h. In data set [3], this substance displayed a Relaxivity of 6.6 mM⁻¹ s⁻¹. This substance also returned an AUC 1/T1 in data set [4] of 285 s-1 min. In addition, the T1/2 beta in the data set filed under Rattus norvegicus [5] is 23.1 min. The Vdss in the data set listed under Rattus norvegicus [6] turned out to be 0.24 L/kg. The same substance yielded a Bound on Albumin [7] of 88%. The same substance had an Observed relaxivity at Albumin [8] of 42 mM⁻¹ s⁻¹.
